# Data published in ChEMBL document CHEMBL1144850, “Combretastatin dinitrogen-substituted stilbene analogues as tubulin-binding and vascular-disrupting agents” (J Nat Prod, 2008).
# pEC50, pIC50: −log10 of the molar value.
# Legend:
# DU-145 = experiment: Cytotoxicity against human DU145 cells after 48 hrs by SRB assay; format: functional
# In short: (§1)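 Cells grown in RPMI1640 with 5% fetal bovine serum were seeded and incubated 24 h, then exposed to serial dilutions for 48 h. Plates were fixed with trichloroacetic acid, stained with sulforhodamine B and read by plate reader. GI50 is the concentration giving a 50% reduction in net protein increase, calculated from optical density data.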
# BXPC-3 = experiment: Cytotoxicity against human BXPC3 cells after 48 hrs by SRB assay; format: functional; in short: as §1
# NCI-H460 = experiment: Cytotoxicity against human NCIH460 cells after 48 hrs by SRB assay; format: functional; in short: as §1
# MCF7 = experiment: Cytotoxicity against human MCF7 cells after 48 hrs by SRB assay; format: functional; in short: as §1
# KM-20L2 = experiment: Cytotoxicity against human KM20L2 cells after 48 hrs by SRB assay; format: functional; in short: as §1
# [1] = Inhibition of calf tubulin polymerization; parameters: species or system Bos taurus
# In short: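 Tubulin purified from calf brain; polymerization followed turbidimetrically at 350 nm. IC50 obtained from the data by nonlinear regression.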
# SF-268 = experiment: Cytotoxicity against human SF268 cells after 48 hrs by SRB assay; format: functional; in short: as §1
# [2] = Cytotoxicity against mouse MHEC5-T cells after 1 hr by MTT assay; format: functional, cell-based
# In short: (§2)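 Mouse heart endothelioma MHEC5-T cells exposed to serial dilutions of compound; viability read by MTT reduction after incubation at 37 °C for 1 h or 5 days exposure. IC50 = concentration reducing viability by 50% versus untreated control.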
# Mus musculus [3] = experiment: Reduction of blood flow to tumor in MHEC5-T xenografted SCID mouse at 10 mg/kg, ip after 24 hrs; format: functional; parameters: scale not given: the % may be the effect or the level left; conditions: route intraperitoneal
# In short: (§3)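 SCID mice bearing flank MHEC5-T tumours (cultured cells injected into right flank), dosed ip at 10 or 100 mg/kg once tumours reached 300 mm3 without necrosis. At 24 h, diluted fluorescent microbeads (1:6 in saline) injected iv via tail vein; mice killed 3 min later. 8 µm cryosections of tumour and normal organs imaged by fluorescence microscopy; three sections from three tumours per group; vehicle controls.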
# [4] = Cytotoxicity against mouse MHEC5-T cells after 5 days by MTT assay; format: functional, cell-based; conditions: 120 h; in short: as §2
# Mus musculus [5] = experiment: Reduction of blood flow to tumor in MHEC5-T xenografted SCID mouse at 100 mg/kg, ip after 24 hrs; format: functional; parameters: scale not given: the % may be the effect or the level left; conditions: route intraperitoneal; in short: as §3
# P388 = experiment: Growth inhibition of mouse P388 cells; format: functional; conditions: read-out: ED50 (the source's name)
SMILES,"GI50 (DU-145; Homo sapiens, DU-145, 48 h) [nM]","GI50 (BXPC-3; Homo sapiens, BXPC-3, 48 h) [nM]","GI50 (NCI-H460; Homo sapiens, NCI-H460, 48 h) [nM]","GI50 (MCF7; Homo sapiens, MCF7, 48 h) [nM]","GI50 (KM-20L2; Homo sapiens, KM-20L2, 48 h) [nM]",pIC50 [1],"GI50 (SF-268; Homo sapiens, SF-268, 48 h) [nM]",GI50 (DU-145) [nM],GI50 (BXPC-3) [nM],pIC50 [2],GI50 (NCI-H460) [nM],GI50 (MCF7) [nM],GI50 (KM-20L2) [nM],Activity (Mus musculus [3]) [%],GI50 (SF-268) [nM],pIC50 [4],Activity (Mus musculus [5]) [%],pEC50 (P388)
COc1cc([N+](=O)[O-])c(/C=C\c2cc(OC)c(OC)c(OC)c2)cc1N,3300,2700,2500,2600,3500,< 4.40,2800,–,–,–,–,–,–,–,–,–,–,–
COc1cc(/C=C\c2ccc(OC)c([N+](=O)[O-])c2[N+](=O)[O-])cc(OC)c1OC,200,2100,370,2300,330,< 4.40,2500,–,–,–,–,–,–,–,–,–,–,–
COc1cc([N+](=O)[O-])c(/C=C\c2cc(OC)c(OC)c(OC)c2)cc1[N+](=O)[O-],5500,3600,3500,2300,4600,< 4.40,2800,–,–,–,–,–,–,–,–,–,–,–
COc1cc(/C=C/c2cc([N+](=O)[O-])c(OC)c([N+](=O)[O-])c2)cc(OC)c1OC,> 10000,> 10000,> 10000,> 10000,> 10000,< 4.40,> 10000,–,–,–,–,–,–,–,–,–,–,–
COc1ccc(/C=C\c2cc(OC)c(OC)c(OC)c2)c(N)c1N [listing 1 of 2 here],–,–,–,–,–,5.55,–,18,7.9,5.62,18,6.2,25,40,8.3,8.37,–,–
COc1cc(N)c(/C=C\c2cc(OC)c(OC)c(OC)c2)cc1[N+](=O)[O-],–,–,–,–,–,4.51,–,3600,3200,4.42,3600,2600,3500,0,2600,< 5.85,0,–
COc1cc(/C=C/c2ccc(OC)c([N+](=O)[O-])c2[N+](=O)[O-])cc(OC)c1OC,> 10000,> 10000,> 10000,> 10000,> 10000,< 4.40,> 10000,–,–,–,–,–,–,–,–,–,–,–
COc1cc([N+](=O)[O-])c(/C=C/c2cc(OC)c(OC)c(OC)c2)cc1[N+](=O)[O-],> 10000,> 10000,> 10000,2500,> 10000,< 4.40,1700,–,–,–,–,–,–,–,–,–,–,–
COc1cc(N)c(/C=C\c2cc(OC)c(OC)c(OC)c2)cc1[N+](=O)[O-].Cl,3500,–,4300,1500,–,–,–,–,1200,–,–,–,980,0,1200,–,13.7,5.18
COc1cc(/C=C\c2cc(N)c(OC)c(N)c2)cc(OC)c1OC.Cl.Cl,–,–,–,–,–,< 4.40,–,–,–,< 4.35,–,–,–,0,–,< 5.85,6,–
COc1cc(/C=C\c2cc([N+](=O)[O-])c(OC)c([N+](=O)[O-])c2)cc(OC)c1OC,260,790,370,410,520,5.13,680,–,–,–,–,–,–,–,–,–,–,–
COc1cc(/C=C\c2cc(NC(=O)[C@@H](N)CO)c(OC)c(NC(=O)[C@@H](N)CO)c2)cc(OC)c1OC,–,–,–,–,–,< 4.40,–,–,–,–,–,–,–,–,–,–,–,–
COc1cc(/C=C\c2cc(N)c(OC)c(N)c2)cc(OC)c1OC,2100,1500,2400,1500,1100,–,1500,–,–,–,–,–,–,3.1,–,–,4.6,5.28
COc1ccc(/C=C\c2cc(OC)c(OC)c(OC)c2)c(N)c1N [listing 2 of 2 here],12,14,9,11,19,5.74,11,–,–,–,–,–,–,–,–,–,–,–
COc1cc(N)c(/C=C\c2cc(OC)c(OC)c(OC)c2)cc1N,330,1000,380,610,440,4.85,550,–,–,–,–,–,–,–,–,–,–,–
COc1cc(/C=C\c2ccc(OC)c(OP(=O)([O-])[O-])c2OP(=O)([O-])[O-])cc(OC)c1OC.[Na+].[Na+].[Na+].[Na+],–,–,–,–,–,–,–,–,–,5.49,–,–,–,70,–,8.34,99,> 8.00
COc1ccc(/C=C\c2cc(OC)c(OC)c(OC)c2)cc1O [COMBRETASTATIN A4],0.8,390,0.6,–,340,–,–,–,–,–,–,–,–,–,–,–,–,–
COc1ccc(/C=C\c2cc(OC)c(OC)c(OC)c2)c(O)c1O [COMBRETASTATIN A-1],170,4400,740,–,61,5.72,–,–,–,–,–,–,–,–,–,–,–,–
COc1ccc(/C=C\c2cc(OC)c(OC)c(OC)c2)cc1OP(=O)([O-])[O-].[Na+].[Na+] [FOSBRETABULIN DISODIUM],–,–,–,–,–,–,–,–,–,6.10,–,–,–,10,–,8.70,88,9.40
